Two compounds from ChEMBL document CHEMBL4811308, “Design, synthesis and broad spectrum antibreast cancer activity of diarylindoles via induction of apoptosis in aggressive breast cancer cells” (Bioorg Med Chem, 2021) can be followed below.

Common to all, as to type: organism-based
A short description of data set [1]: Acute toxicity in Swiss albino mouse assessed as RBC level at 50 mg/kg, po administered once and observed for 7 days (reference value: 9.21 +/- 0.32 /mm3). The following applies: in vivo, 168 h, time 7 day.
Data set [2] in a line: Acute toxicity in Swiss albino mouse assessed as effect on response of organism at 5 to 300 mg/kg, po administered once and observed for 7 days. The note with it: in vivo, 168 h, dose 5-300 mg/kg, time 7 day. A digest of the protocol:
(§1)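 Acute oral toxicity per OECD guideline 423; mice 20–25 g, 3 male + 3 female per group, acclimatized 7 days at 22 ± 5 °C, 12 h light/dark. Compound dissolved in minimal DMSO, diluted in 0.7% CMC, single oral dose of 5, 50 or 300 mg/kg; controls given vehicle only. Clinical signs checked hourly on dosing day, then daily. Samples and body weights taken on day 7.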

The nature of data set [3]: Acute toxicity in Swiss albino mouse assessed as protein level at 50 mg/kg, po administered once and observed for 7 days (reference value: 2.01 +/- 0.11 mg/ml). The note with it: in vivo, 168 h, time 7 day.
Data set [4] is described as follows: Acute toxicity in Swiss albino mouse assessed as body weight at 5 mg/kg, po administered once and observed for 7 days (reference value: 22.75 +/- 0.93 gm). The following applies: in vivo, 168 h, time 7 day.
Data set [5] is described as follows: Acute toxicity in Swiss albino mouse assessed as protein level at 300 mg/kg, po administered once and observed for 7 days (reference value: 2.01 +/- 0.11 mg/ml). The following applies: in vivo, 168 h, time 7 day.
The nature of data set [6]: Acute toxicity in Swiss albino mouse assessed as absolute lungs weight at 5 to 300 mg/kg, po administered once and observed for 7 days. The note with it: in vivo, 168 h, dose 5-300 mg/kg, time 7 day. The procedure, abridged:
as §1

Data set [7] in a line: Acute toxicity in Swiss albino mouse assessed as hemoglobin level at 300 mg/kg, po administered once and observed for 7 days (reference value: 17.35 +/- 0.3 gm/dl). The following applies: in vivo, 168 h, time 7 day.
Data set [8] in a line: Acute toxicity in Swiss albino mouse assessed as absolute brain weight at 5 to 300 mg/kg, po administered once and observed for 7 days. The note with it: in vivo, 168 h, dose 5-300 mg/kg, time 7 day. A digest of the protocol:
as §1

The nature of data set [9]: Acute toxicity in Swiss albino mouse assessed as relative lungs weight at 5 to 300 mg/kg, po administered once and observed for 7 days. The following applies: in vivo, 168 h, dose 5-300 mg/kg, time 7 day. A digest of the protocol: as §1
Data set [10] in a line: Acute toxicity in Swiss albino mouse assessed as ALP level at 300 mg/kg, po administered once and observed for 7 days (reference value: 123.22 +/- 16.04 U/L). The following applies: in vivo, 168 h, time 7 day.
Data set [11] can be described thus: Acute toxicity in Swiss albino mouse assessed as relative brain weight at 5 to 300 mg/kg, po administered once and observed for 7 days. The following applies: in vivo, 168 h, dose 5-300 mg/kg, time 7 day. The procedure, abridged: as §1
Data set [12] is described as follows: Acute toxicity in Swiss albino mouse assessed as SGOT level at 300 mg/kg, po administered once and observed for 7 days (reference value: 22.94 +/- 4.04 U/L). The note with it: in vivo, 168 h, time 7 day.
Data set [13] is described as follows: Acute toxicity in Swiss albino mouse assessed as absolute kidney weight at 5 to 300 mg/kg, po administered once and observed for 7 days. The note with it: in vivo, 168 h, dose 5-300 mg/kg, time 7 day. A digest of the protocol: as §1
Data set [14] is described as follows: Acute toxicity in Swiss albino mouse assessed as albumin at 5 mg/kg, po administered once and observed for 7 days (reference value: 1.62 +/- 0.09 g/dl). The following applies: in vivo, 168 h, time 7 day.
Data set [15] is described as follows: Acute toxicity in Swiss albino mouse assessed as cholesterol level at 5 mg/kg, po administered once and observed for 7 days (reference value: 122.05 +/- 8.12 mg/dl). The following applies: in vivo, 168 h, time 7 day.
Data set [16] in a line: Acute toxicity in Swiss albino mouse assessed as SGPT level at 5 mg/kg, po administered once and observed for 7 days (reference value: 12.65 +/- 2.98 U/L). The following applies: in vivo, 168 h, time 7 day.
A short description of data set [17]: Acute toxicity in Swiss albino mouse assessed as body weight at 300 mg/kg, po administered once and observed for 7 days (reference value: 22.75 +/- 0.93 gm). The following applies: in vivo, 168 h, time 7 day.
The nature of data set [18]: Acute toxicity in Swiss albino mouse assessed as albumin at 50 mg/kg, po administered once and observed for 7 days (reference value: 1.62 +/- 0.09 g/dl). The note with it: in vivo, 168 h, time 7 day.
Data set [19] is described as follows: Acute toxicity in Swiss albino mouse assessed as absolute spleen weight at 5 to 300 mg/kg, po administered once and observed for 7 days. The note with it: in vivo, 168 h, dose 5-300 mg/kg, time 7 day. The procedure, abridged: as §1

`COc1ccc2c(c1)c(Cc1ccc(OC(C)CN(C)C)cc1)c(-c1cc(OC)c(OC)c(OC)c1)n2Cc1ccc(OC(C)CN(C)C)cc1` (stereo not drawn): the Activity in [1] was 8.67 million/mm3; in data set [2] it was “Non-Toxic”; in data set [3], 1.28 mg/mL; in data set [4], 21.6 g; in data set [5] it was 1.66 mg/mL; in [6], “Non-Toxic”. Besides, the Activity in data set [7] was 15.54 g/dL; in data set [8] it was “Non-Toxic”; in data set [9], “Non-Toxic”; in data set [10] it was 74.12 U/L; in data set [11], “Non-Toxic”; in data set [12] it was 33.25 U/L. The Activity entry in data set [13] was “Non-Toxic”; in data set [14], 1.48 g/dL; in data set [15], 117.25 mg/dL; in data set [16] it was 11.82 U/L; in [17], 22.75 g; in data set [18], 1.29 g/dL. The Activity result in data set [19] is recorded as “Non-Toxic”.

For the compound `COc1ccc2c(c1)c(Cc1ccc(OCCN(C)C)cc1)c(-c1cc(OC)c(OC)c(OC)c1)n2Cc1ccc(OCCN(C)C)cc1`, the Activity in data set [1] was 8.72 million/mm3; in [2], “Non-Toxic”; in [3], 1.48 mg/mL; in [4], 21.71 g; in data set [5], 1.93 mg/mL; in data set [6] it was “Non-Toxic”. For the same compound, the Activity in data set [7] is 15.96 g/dL; in [8], “Non-Toxic”; in data set [9], “Non-Toxic”; in data set [10] it was 98.7 U/L; in [11], “Non-Toxic”; in [12], 27.73 U/L. In addition, the Activity result in data set [13] was “Non-Toxic”; in [14], 1.52 g/dL; in [15], 112.13 mg/dL; in data set [16], 14.47 U/L; in data set [17] it was 21.88 g; in [18], 1.43 g/dL. Further, in data set [19], the Activity result was “Non-Toxic”.
